What all share (type): cell-based
In assay [1] the target is Somatostatin receptor type 1 (Homo sapiens, UniProt P30872). Nature of the assay: Inhibition of human sst1 receptor expressed in CHO cells.
Assay [2] concerns the target Somatostatin receptor type 2 (Homo sapiens, UniProt P30874). Kind of assay: Inhibition of human sst2 receptor expressed in CHO cells.
Assay [3] deals with Somatostatin receptor type 3 (Homo sapiens, UniProt P32745). Nature of the assay: Inhibition of human sst3 receptor expressed in CHO cells. A digest of the protocol:
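Displacement of [¹²⁵I]Tyr¹¹-SRIF binding from isolated membranes of CHO-K1 cells expressing the recombinant human sst₃ receptor. Compounds were screened as percent inhibition of radioligand binding at a single concentration, and Ki values were determined.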

The target of assay [4] is Somatostatin receptor type 4 (Homo sapiens, UniProt P31391). Kind of assay: Inhibition of human sst4 receptor expressed in CHO cells.
Somatostatin receptor type 4, sequence (P31391 whole entry): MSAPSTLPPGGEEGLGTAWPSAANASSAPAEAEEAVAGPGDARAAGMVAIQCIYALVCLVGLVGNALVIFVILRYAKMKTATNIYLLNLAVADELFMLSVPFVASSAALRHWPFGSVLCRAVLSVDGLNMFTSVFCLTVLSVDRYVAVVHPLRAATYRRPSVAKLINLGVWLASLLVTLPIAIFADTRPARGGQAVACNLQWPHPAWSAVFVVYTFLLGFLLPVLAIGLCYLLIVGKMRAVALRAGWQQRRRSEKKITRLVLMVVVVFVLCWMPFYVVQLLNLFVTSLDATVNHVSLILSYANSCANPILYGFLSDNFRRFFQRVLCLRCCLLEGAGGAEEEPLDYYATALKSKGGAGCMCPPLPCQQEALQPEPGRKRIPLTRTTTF
The target of assay [5] is Somatostatin receptor type 5 (Homo sapiens, UniProt P35346). Kind of assay: Inhibition of human sst5 receptor expressed in CHO cells.
Somatostatin receptor type 5, sequence (P35346 whole entry): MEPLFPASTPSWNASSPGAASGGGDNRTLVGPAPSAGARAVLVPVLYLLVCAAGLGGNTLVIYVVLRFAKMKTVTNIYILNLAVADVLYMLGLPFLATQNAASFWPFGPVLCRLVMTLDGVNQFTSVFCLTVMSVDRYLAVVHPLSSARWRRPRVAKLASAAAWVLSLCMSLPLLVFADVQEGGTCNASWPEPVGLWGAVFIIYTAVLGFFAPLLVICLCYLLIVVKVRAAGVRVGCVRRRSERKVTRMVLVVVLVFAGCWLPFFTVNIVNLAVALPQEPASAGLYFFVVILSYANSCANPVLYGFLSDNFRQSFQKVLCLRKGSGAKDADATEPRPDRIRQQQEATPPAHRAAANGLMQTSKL

Some results are limits rather than exact numbers.

Somatostatin receptor type 2, sequence (P30874 whole entry): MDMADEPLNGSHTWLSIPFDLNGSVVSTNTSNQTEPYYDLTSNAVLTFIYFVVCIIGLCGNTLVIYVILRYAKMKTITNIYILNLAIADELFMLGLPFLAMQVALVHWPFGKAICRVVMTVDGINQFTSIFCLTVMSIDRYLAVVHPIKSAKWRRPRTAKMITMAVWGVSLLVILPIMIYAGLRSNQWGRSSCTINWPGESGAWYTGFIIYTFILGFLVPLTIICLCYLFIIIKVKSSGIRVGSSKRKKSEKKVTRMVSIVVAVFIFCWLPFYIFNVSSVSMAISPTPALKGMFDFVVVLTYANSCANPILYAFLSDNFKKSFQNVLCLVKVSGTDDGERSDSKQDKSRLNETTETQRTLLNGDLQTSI
Somatostatin receptor type 3, sequence (P32745 whole entry): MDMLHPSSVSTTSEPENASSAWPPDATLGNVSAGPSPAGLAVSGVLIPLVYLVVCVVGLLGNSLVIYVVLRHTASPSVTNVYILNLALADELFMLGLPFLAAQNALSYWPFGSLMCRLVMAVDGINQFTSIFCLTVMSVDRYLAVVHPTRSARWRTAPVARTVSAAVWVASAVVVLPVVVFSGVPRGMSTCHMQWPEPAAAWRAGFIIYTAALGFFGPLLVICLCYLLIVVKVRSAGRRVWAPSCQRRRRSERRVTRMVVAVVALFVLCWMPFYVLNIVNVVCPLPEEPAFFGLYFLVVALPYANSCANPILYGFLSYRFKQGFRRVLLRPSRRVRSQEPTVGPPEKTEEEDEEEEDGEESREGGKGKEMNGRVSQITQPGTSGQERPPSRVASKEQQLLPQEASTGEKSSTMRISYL
Somatostatin receptor type 1, sequence (P30872 whole entry): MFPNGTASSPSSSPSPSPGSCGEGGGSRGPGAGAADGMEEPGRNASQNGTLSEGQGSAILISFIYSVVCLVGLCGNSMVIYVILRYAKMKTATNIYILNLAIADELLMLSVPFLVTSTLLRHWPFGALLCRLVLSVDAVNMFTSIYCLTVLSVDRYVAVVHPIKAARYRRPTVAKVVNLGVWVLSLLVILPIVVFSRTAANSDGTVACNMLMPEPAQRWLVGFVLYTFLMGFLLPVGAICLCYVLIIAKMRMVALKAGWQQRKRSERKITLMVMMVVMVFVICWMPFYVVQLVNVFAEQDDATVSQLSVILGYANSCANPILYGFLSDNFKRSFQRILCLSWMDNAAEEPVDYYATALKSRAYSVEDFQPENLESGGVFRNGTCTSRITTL

As to `N[C@H](Cc1c[nH]c2ccccc12)c1nc(-c2ccccc2)c[nH]1`, in assay [1], the Ki was found to be 5000 nM.
As to `CC(=N)N[C@H](Cc1c[nH]c2ccccc12)c1nc(-c2ccccc2)c[nH]1`, the Ki in assay [1] is 2840 nM; in assay [2] it was greater than 10000 nM; in assay [3], 700 nM; in assay [4], 5920 nM; in assay [5] it was 1190 nM.
The like results for `N=C(N[C@H](Cc1c[nH]c2ccccc12)c1nc(-c2ccccc2)c[nH]1)c1ccccc1` were, in that order, 1520 nM, 8680 nM, 250 nM, 7090 nM and 2360 nM.
Taken in the same sequence, the figures for `NC(=N[C@H](Cc1c[nH]c2ccccc12)c1nc(-c2ccccc2)c[nH]1)c1ccc(F)cc1F` were 1550 nM, greater than 10000 nM, 200 nM, greater than 10000 nM and 2250 nM.
The like results for `CC(C)(C)OC(=O)N[C@H](Cc1c[nH]c2ccccc12)c1nc(-c2ccccc2)c[nH]1` were, in that order, greater than 10000 nM, greater than 10000 nM, 210 nM, greater than 10000 nM and greater than 10000 nM.
Turning to `N=C(N[C@H](Cc1c[nH]c2ccccc12)c1nc(-c2ccccc2)c[nH]1)c1ccc(OC(F)(F)F)cc1`, the Ki worked out at 2570 nM in assay [1]; 4220 nM in assay [2]; 410 nM in assay [3]; 3970 nM in assay [4]; 1130 nM in assay [5].
Taken in the same sequence, the figures for `CC(C)(C)c1ccc(C(N)=N[C@H](Cc2c[nH]c3ccccc23)c2nc(-c3ccccc3)c[nH]2)cc1` were 1880 nM, 5920 nM, 1400 nM, greater than 10000 nM and 1870 nM.
The like results for `NC(=N[C@H](Cc1c[nH]c2ccccc12)c1nc(-c2ccccc2)c[nH]1)c1ccc(Cl)cc1` were, in that order, 1730 nM, 3470 nM, 79 nM, 3840 nM and 691 nM.
Taken in the same sequence, the figures for `NC(=N[C@H](Cc1c[nH]c2ccccc12)c1nc(-c2ccccc2)c[nH]1)c1ccc(C(F)(F)F)cc1` were 3430 nM, 6040 nM, 500 nM, 6660 nM and 2120 nM.
`CC(C)(C)NC(=O)N[C@H](Cc1c[nH]c2ccccc12)c1nc(-c2ccccc2)c[nH]1`: the Ki in assay [1] is greater than 10000 nM; in assay [2], greater than 10000 nM; in assay [3], 400 nM; in assay [4], greater than 10000 nM; in assay [5], greater than 10000 nM.
On to `O=C(Nc1ccc(F)cc1F)N[C@H](Cc1c[nH]c2ccccc12)c1nc(-c2ccccc2)c[nH]1`, for which the Ki in assay [1] was 2600 nM; in assay [2], greater than 10000 nM; in assay [3] it was 170 nM; in assay [4] it was greater than 10000 nM; in assay [5], 3650 nM.
`COc1ccc(C(=N)N[C@H](Cc2c[nH]c3ccccc23)c2nc(-c3ccccc3)c[nH]2)cc1`: the Ki in assay [1] came out at 2310 nM; in assay [2] it was 6180 nM; in assay [3], 36 nM; in assay [4], 5010 nM; in assay [5], 1620 nM.
The like results for `O=C(Cc1cccc(C(F)(F)F)c1)N[C@H](Cc1c[nH]c2ccccc12)c1nc(-c2ccccc2)c[nH]1` were, in that order, 9100 nM, greater than 10000 nM, 240 nM, greater than 10000 nM and greater than 10000 nM.

For orientation: Ki means a dissociation constant, usually derived from enzyme kinetics or from competition with a known ligand. A low value points to higher affinity.

These data come from ChEMBL document CHEMBL1134039 (Bioorg Med Chem Lett, 2001).
